Calls of active or inactive are those of the source. No cut-off for these calls is given here.
Key:
[1] = system: HCC1143; experiment: Antiproliferative activity against human HCC1143 cells after 3 to 7 days by SRB assay; type: functional, cell-based
Method in brief: (§1)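 Sulforhodamine B total-protein read-out on adherent cells maintained in RPMI with 10% FBS. Seeding was 900–4000 cells per well depending on line, with 24 h allowed for attachment. Six replicate wells per concentration, exposure for three cell doublings (3 to 7 days); DMSO final below 0.01%. Logistic sigmoidal fit by nonlinear least squares gave EC50, EMax and AUC; experiments repeated at least three times.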

[2] = system: Hs-578T; experiment: Antiproliferative activity against human Hs578T cells after 3 to 7 days by SRB assay; type: functional, cell-based; method in brief: as §1
[3] = system: HEY; experiment: Induction of senescence in human HEY cells at EC80 concentration after 3 to 6 days by DAPI staining based flow cytometry; type: functional
Method in brief: (§2)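 Compounds given at approximately EC80 (taken from the cell's own dose-response data) for 3 to 6 days depending on line. Floating and trypsinized adherent cells were pooled, washed 3–5 times in warm PBS, and stained with DAPI (1/10,000) in PBS with 4% FBS on ice. Flow cytometry counted 10 000 cells per gate: dead = DAPI+, senescent = SSC+ DAPI−. Duplicate experiments, mean ± SEM.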

[4] = system: MDA-MB-157; experiment: Antiproliferative activity against human MDA-MB-157 cells after 3 to 7 days by SRB assay; type: functional, cell-based; method in brief: as §1
[5] = system: HEY; experiment: Antiproliferative activity against human HEY cells after 3 to 7 days by SRB assay; type: functional, cell-based; method in brief: as §1
[6] = system: BT-20; experiment: Antiproliferative activity against human BT20 cells after 3 to 7 days by SRB assay; type: functional, cell-based; method in brief: as §1
[7] = system: MDA-MB-468; experiment: Antiproliferative activity against human MDA-MB-468 cells after 3 to 7 days by SRB assay; type: functional, cell-based; method in brief: as §1
[8] = system: MCF7; experiment: Antiproliferative activity against human MCF7 cells after 3 to 7 days by SRB assay; type: functional, cell-based; method in brief: as §1
[9] = species on record: Bos taurus; experiment: Induction of bovine brain tubulin alpha polymerization assessed as alpha tubulin expression by measuring pellet/supernatant and pellet fraction level at 3 uM after 1 hr by immunoblot method (reference value: 10.4%)
Method in brief: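 Purified bovine brain tubulin incubated 30 min at 37 °C with 3 μM compound in MEM–glycerol buffer, 2 mM GTP, pH 6.9. Spun at 120000g, 37 °C, 1 h. Supernatant and SDS-solubilized pellet run on SDS-PAGE, α-tubulin quantified by Western blot, % polymerized calculated as P/(S + P).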

[10] = system: BT-549; experiment: Antiproliferative activity against human BT549 cells after 3 to 7 days by SRB assay; type: functional, cell-based; method in brief: as §1
[11] = system: Hs-578T; experiment: Induction of senescence in human Hs578T cells at EC80 concentration after 3 to 6 days by DAPI staining based flow cytometry; type: functional; method in brief: as §2
[12] = system: A549; experiment: Antiproliferative activity against human A549 cells after 3 to 7 days by SRB assay; type: functional, cell-based; method in brief: as §1
[13] = system: MDA-MB-468; experiment: Induction of senescence in human MDA-MB-468 cells assessed as increase in CXCL1 mRNA expression level at EC80 concentration after 6 days by qRT-PCR analysis; type: functional, cell-based
Method in brief: (§3)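 Cells treated 6 days at EC80 doses (derived from dose-response data) and analysed for SASP transcripts by qRT-PCR. Expression was normalised to cyclophilin B and expressed relative to vehicle-treated asynchronous cells. Bars are mean ± SEM (n = 2).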

[14] = system: BT-549; experiment: Induction of senescence in human BT549 cells at EC80 concentration after 3 to 6 days by DAPI staining based flow cytometry; type: functional; method in brief: as §2
[15] = system: BT-549; experiment: Induction of cell death in human BT549 cells at EC80 concentration after 3 to 6 days by DAPI staining based flow cytometry; type: functional; method in brief: as §2
[16] = system: Hs-578T; experiment: Induction of cell death in human Hs578T cells at EC80 concentration after 3 to 6 days by DAPI staining based flow cytometry; type: functional; method in brief: as §2
[17] = system: MDA-MB-468; experiment: Induction of senescence in human MDA-MB-468 cells at EC80 concentration after 3 to 6 days by DAPI staining based flow cytometry; type: functional; method in brief: as §2
[18] = system: HEY; experiment: Induction of senescence in human HEY cells assessed as increase in PAI1 mRNA expression level at EC80 concentration after 6 days by qRT-PCR analysis; type: functional, cell-based; method in brief: as §3
[19] = system: MDA-MB-468; experiment: Induction of senescence in human MDA-MB-468 cells assessed as increase in IL-8 mRNA expression level at EC80 concentration after 6 days by qRT-PCR analysis; type: functional, cell-based; method in brief: as §3
[20] = system: HEY; experiment: Induction of senescence in human HEY cells assessed as increase in IL-8 mRNA expression level at EC80 concentration after 6 days by qRT-PCR analysis; type: functional, cell-based; method in brief: as §3
[21] = system: HEY; experiment: Induction of senescence in human HEY cells assessed as increase in CXCL1 mRNA expression level at EC80 concentration after 6 days by qRT-PCR analysis; type: functional, cell-based; method in brief: as §3
[22] = system: MDA-MB-468; experiment: Induction of cell death in human MDA-MB-468 cells at EC80 concentration after 3 to 6 days by DAPI staining based flow cytometry; type: functional; method in brief: as §2
[23] = system: MDA-MB-468; experiment: Induction of senescence in human MDA-MB-468 cells assessed as increase in PAI1 mRNA expression level at EC80 concentration after 6 days by qRT-PCR analysis; type: functional, cell-based; method in brief: as §3
[24] = system: Hs-578T; experiment: Induction of senescence in human Hs578T cells assessed as increase in dead cells at 100 nM after 10 days by DAPI staining based flow cytometry; type: functional, cell-based
Method in brief: (§4)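 HS578T treated with 100 nM doxorubicin for 10 days, then stained with DAPI for live-cell flow cytometry. Forward scatter (volume) and side scatter (granularity) recorded. Dead cells were DAPI+; senescent cells were high FSC and SSC with low DAPI uptake; mitotic catastrophe was FSC increase only.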

[25] = system: Hs-578T; experiment: Induction of senescence in human Hs578T cells assessed as increase in cell population with high forward scatter at 100 nM after 10 days by DAPI staining based flow cytometry; type: functional; method in brief: as §4
[26] = system: Hs-578T; experiment: Induction of senescence in human Hs578T cells assessed as increase in IL-6 mRNA expression level at 100 nM after 10 days by qRT-PCR analysis; type: functional, cell-based
Method in brief: (§5)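 HS578T exposed to 100 nM doxorubicin for 10 days, then sorted for SSC+ DAPI− cells. Sorted and unsorted populations assayed by qRT-PCR for SASP transcripts. Expression was normalised to cyclophilin B, and groups compared by unpaired t test.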

[27] = system: Hs-578T; experiment: Induction of mitotic catastrophe in human Hs578T cells assessed as increase in cell population with high forward scatter at 100 nM after 10 days by DAPI staining based flow cytometry; type: functional; method in brief: as §4
[28] = system: Hs-578T; experiment: Induction of senescence in human Hs578T cells assessed as increase in IL-8 mRNA expression level at 100 nM after 10 days by qRT-PCR analysis; type: functional, cell-based; method in brief: as §5
[29] = system: Hs-578T; experiment: Induction of senescence in human Hs578T cells assessed as increase in cell population with high side scatter at 100 nM after 10 days by DAPI staining based flow cytometry; type: functional; method in brief: as §4
[30] = system: Hs-578T; experiment: Induction of senescence in human Hs578T cells assessed as increase in CXCL1 mRNA expression level at 100 nM after 10 days by qRT-PCR analysis; type: functional, cell-based; method in brief: as §5

SMILES | Activity [1] | Activity [2] | Activity [3] | Activity [4] | Activity [5] | Activity [6] | Activity [7] | Activity [8] | Activity [9] | Activity [10] | Activity [11] | Activity [12] | Activity [14] | Activity [15] | Activity [16] | Activity [17] | Activity [18] | Activity [20] | Activity [21] | Activity [22] | further results
CC(=O)O[C@H]1C(=O)[C@@]2(C)[C@H]([C@H](OC(=O)c3ccccc3)[C@]3(O)C[C@H](OC(=O)[C@H](O)[C@@H](NC(=O)c4ccccc4)c4ccccc4)C(C)=C1C3(C)C)[C@]1(OC(C)=O)CO[C@@H]1C[C@@H]2O [PACLITAXEL] | Active | Active | 10 - 15% | Active | Active | Active | Active | Active | 15.8% | Active | 15 - 18% | Active | – | – | – | – | – | – | – | – | –
C=C/C=C\[C@H](C)[C@H](OC(=O)NCCCNC(=O)c1ccc(N=[N+]=[N-])cc1)[C@@H](C)[C@H](O)[C@@H](C)C/C(C)=C\[C@H](C)[C@@H](O)[C@@H](C)/C=C\[C@@H](O)C[C@@H]1OC(=O)[C@H](C)[C@@H](O)[C@H]1C | Active | Active | 10 - 15% | Active | Active | Active | Active | Active | 64.2% | Active | 15 - 18% | Active | <10% | Active | inactive | <10% | Active | Active | Active | Active | Activity [13]: Active; Activity [19]: Active; Activity [23]: Active
C=C/C=C\[C@H](C)[C@H](OC(=O)NCCNC(=O)c1ccc(N=[N+]=[N-])cc1)[C@@H](C)[C@H](O)[C@@H](C)C/C(C)=C\[C@H](C)[C@@H](O)[C@@H](C)/C=C\[C@@H](O)C[C@@H]1OC(=O)[C@H](C)[C@@H](O)[C@H]1C | – | – | 10 - 15% | – | – | – | – | – | 54.6% | – | 15 - 18% | – | <10% | Active | inactive | <10% | Active | Active | Active | Active | –
C=C/C=C\[C@H](C)[C@H](OC(=O)NCCCCNC(=O)c1ccc(N=[N+]=[N-])cc1)[C@@H](C)[C@H](O)[C@@H](C)C/C(C)=C\[C@H](C)[C@@H](O)[C@@H](C)/C=C\[C@@H](O)C[C@@H]1OC(=O)[C@H](C)[C@@H](O)[C@H]1C | – | – | 10 - 15% | – | – | – | – | – | 52.2% | – | 15 - 18% | – | <10% | Active | inactive | <10% | Active | Active | Active | Active | –
C=C/C=C\[C@H](C)[C@H](OC(N)=O)[C@@H](C)[C@H](O)[C@@H](C)C/C(C)=C\[C@H](C)[C@@H](O)[C@@H](C)/C=C\[C@@H](O)C[C@@H]1OC(=O)[C@H](C)[C@@H](O)[C@H]1C [DISERMOLIDE] | Active | Active | 10 - 15% | Active | Active | Active | Active | Active | 59.3% | Active | 15 - 18% | Active | – | – | inactive | – | – | – | – | – | Activity [13]: Active; Activity [19]: Active; Activity [23]: Active
COc1cccc2c1C(=O)c1c(O)c3c(c(O)c1C2=O)C[C@@](O)(C(=O)CO)C[C@@H]3O[C@H]1C[C@H](N)[C@H](O)[C@H](C)O1 | – | – | – | – | – | – | – | – | – | – | – | – | – | – | – | – | – | – | – | – | Activity [24]: Active; Activity [25]: Active; Activity [26]: Active; Activity [27]: Active; Activity [28]: Active; Activity [29]: Active; Activity [30]: Active
C=C/C=C\[C@H](C)[C@H](OC(=O)NCCCNC(=O)c1cccc(N=[N+]=[N-])c1)[C@@H](C)[C@H](O)[C@@H](C)C/C(C)=C\[C@H](C)[C@@H](O)[C@@H](C)/C=C\[C@@H](O)C[C@@H]1OC(=O)[C@H](C)[C@@H](O)[C@H]1C | Active | Active | 10 - 15% | Active | Active | Active | Active | Active | 60% | Active | 15 - 18% | Active | <10% | Active | inactive | <10% | Active | Active | Active | Active | Activity [13]: Active; Activity [19]: Active; Activity [23]: Active
C=C/C=C\[C@H](C)[C@H](OC(=O)NCCCNC(=O)c1ccc(C2(C(F)(F)F)N=N2)cc1)[C@@H](C)[C@H](O)[C@@H](C)C/C(C)=C\[C@H](C)[C@@H](O)[C@@H](C)/C=C\[C@@H](O)C[C@@H]1OC(=O)[C@H](C)[C@@H](O)[C@H]1C | Active | Active | 10 - 15% | Active | Active | Active | Active | Active | 56.1% | Active | 15 - 18% | Active | <10% | Active | inactive | <10% | Active | Active | Active | Active | Activity [13]: Active; Activity [19]: Active; Activity [23]: Active
